Laboratory results taken from ChEMBL document CHEMBL5712901, “DOT1L inhibition blocks multiple myeloma cell proliferation by suppressing IRF4-MYC signaling” (2019).
Activity calls are given as the source filed them. No cut-off for these calls is given here.

Tests used:
KMS-11 = experiment: Upregulation of DOT1L in human KMS-11 cells by qRT-PCR analysis; assay type: functional, cell-based
Summary of the method: (§1)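 Basal DOT1L transcript in untreated myeloma cell lines measured by qRT-PCR, normalized to ACTB; mean of 3 replicates with SEM.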

KMS-12-BM = experiment: Upregulation of DOT1L in human KMS-12-BM cells by qRT-PCR analysis; assay type: functional, cell-based; summary of the method: as §1
RPMI-8226 [1] = experiment: Upregulation of AIF1 gene in human RPMI-8226 cells at 1 uM for 6 days by; assay type: functional, cell-based; settings: time 6.0 day
RPMI-8226 [2] = experiment: Upregulation of APOL4 gene in human RPMI-8226 cells at 1 uM for 6 days by; assay type: functional, cell-based; settings: time 6.0 day
RPMI-8226 [3] = experiment: Upregulation of BMF gene in human RPMI-8226 cells at 1 uM for 6 days by; assay type: functional, cell-based; settings: time 6.0 day
RPMI-8226 [4] = experiment: Upregulation of CARD6 gene in human RPMI-8226 cells at 1 uM for 6 days by; assay type: functional, cell-based; settings: time 6.0 day
RPMI-8226 [5] = experiment: Upregulation of CCDC74B gene in human RPMI-8226 cells at 1 uM for 6 days by; assay type: functional, cell-based; settings: time 6.0 day
RPMI-8226 [6] = experiment: Upregulation of CCDC96 gene in human RPMI-8226 cells at 1 uM for 6 days by; assay type: functional, cell-based; settings: time 6.0 day
RPMI-8226 [7] = experiment: Upregulation of COL16A1 gene in human RPMI-8226 cells at 1 uM for 6 days by; assay type: functional, cell-based; settings: time 6.0 day
Summary of the method: (§2)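 Human myeloma lines RPMI-8226 and MM.1S exposed to 1 μM DOT1L inhibitor, or DMSO, for 6 days. Whole-genome expression profiled on gene expression microarray.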

RPMI-8226 [8] = experiment: Upregulation of FBXO2 gene in human RPMI-8226 cells at 1 uM for 6 days by; assay type: functional, cell-based; settings: time 6.0 day; summary of the method: as §2
RPMI-8226 [9] = experiment: Upregulation of FNBP1 gene in human RPMI-8226 cells at 1 uM for 6 days by; assay type: functional, cell-based; settings: time 6.0 day
RPMI-8226 [10] = experiment: Upregulation of ID2 gene in human RPMI-8226 cells at 1 uM for 6 days by; assay type: functional, cell-based; settings: time 6.0 day
RPMI-8226 [11] = experiment: Upregulation of IFI44 gene in human RPMI-8226 cells at 1 uM for 6 days by; assay type: functional, cell-based; settings: time 6.0 day
RPMI-8226 [12] = experiment: Upregulation of LAMB3 gene in human RPMI-8226 cells at 1 uM for 6 days by; assay type: functional, cell-based; settings: time 6.0 day
RPMI-8226 [13] = experiment: Upregulation of LY86 gene in human RPMI-8226 cells at 1 uM for 6 days by; assay type: functional, cell-based; settings: time 6.0 day
RPMI-8226 [14] = experiment: Upregulation of MME gene in human RPMI-8226 cells at 1 uM for 6 days by; assay type: functional, cell-based; settings: time 6.0 day
RPMI-8226 [15] = experiment: Upregulation of MMP9 gene in human RPMI-8226 cells at 1 uM for 6 days by; assay type: functional, cell-based; settings: time 6.0 day
RPMI-8226 [16] = experiment: Upregulation of MYOF gene in human RPMI-8226 cells at 1 uM for 6 days by; assay type: functional, cell-based; settings: time 6.0 day
RPMI-8226 [17] = experiment: Upregulation of PTPN13 gene in human RPMI-8226 cells at 1 uM for 6 days by; assay type: functional, cell-based; settings: time 6.0 day
RPMI-8226 [18] = experiment: Upregulation of PTPRD gene in human RPMI-8226 cells at 1 uM for 6 days by; assay type: functional, cell-based; settings: time 6.0 day
RPMI-8226 [19] = experiment: Upregulation of RAPGEF2 gene in human RPMI-8226 cells at 1 uM for 6 days by; assay type: functional, cell-based; settings: time 6.0 day
RPMI-8226 [20] = experiment: Upregulation of RORC gene in human RPMI-8226 cells at 1 uM for 6 days by; assay type: functional, cell-based; settings: time 6.0 day
RPMI-8226 [21] = experiment: Upregulation of S100A10 gene in human RPMI-8226 cells at 1 uM for 6 days by; assay type: functional, cell-based; settings: time 6.0 day
RPMI-8226 [22] = experiment: Upregulation of SMIM14 gene in human RPMI-8226 cells at 1 uM for 6 days by; assay type: functional, cell-based; settings: time 6.0 day
RPMI-8226 [23] = experiment: Upregulation of SORL1 gene in human RPMI-8226 cells at 1 uM for 6 days by; assay type: functional, cell-based; settings: time 6.0 day
RPMI-8226 [24] = experiment: Upregulation of TP53I3 gene in human RPMI-8226 cells at 1 uM for 6 days by; assay type: functional, cell-based; settings: time 6.0 day
RPMI-8226 [25] = experiment: Upregulation of XKR3 gene in human RPMI-8226 cells at 1 uM for 6 days by; assay type: functional, cell-based; settings: time 6.0 day
MM1.S [26] = experiment: Upregulation of ALPK1 gene in human MM1.S cells at 1 uM for 6 days by; assay type: functional, cell-based; settings: time 6.0 day
MM1.S [27] = experiment: Upregulation of APOL4 gene in human MM1.S cells at 1 uM for 6 days by; assay type: functional, cell-based; settings: time 6.0 day
MM1.S [28] = experiment: Upregulation of CPED1 gene in human MM1.S cells at 1 uM for 6 days by; assay type: functional, cell-based; settings: time 6.0 day; summary of the method: as §2
MM1.S [29] = experiment: Upregulation of CXCL12 gene in human MM1.S cells at 1 uM for 6 days by; assay type: functional, cell-based; settings: time 6.0 day; summary of the method: as §2
MM1.S [30] = experiment: Upregulation of CXCL9 gene in human MM1.S cells at 1 uM for 6 days by; assay type: functional, cell-based; settings: time 6.0 day; summary of the method: as §2
MM1.S [31] = experiment: Upregulation of HLA-DMB gene in human MM1.S cells at 1 uM for 6 days by; assay type: functional, cell-based; settings: time 6.0 day; summary of the method: as §2
MM1.S [32] = experiment: Upregulation of HLA-DRB1 gene in human MM1.S cells at 1 uM for 6 days by; assay type: functional, cell-based; settings: time 6.0 day
MM1.S [33] = experiment: Upregulation of HLA-DRB5 gene in human MM1.S cells at 1 uM for 6 days by; assay type: functional, cell-based; settings: time 6.0 day
MM1.S [34] = experiment: Upregulation of ID1 gene in human MM1.S cells at 1 uM for 6 days by; assay type: functional, cell-based; settings: time 6.0 day
MM1.S [35] = experiment: Upregulation of MILR1 gene in human MM1.S cells at 1 uM for 6 days by; assay type: functional, cell-based; settings: time 6.0 day
MM1.S [36] = experiment: Upregulation of MYO1F gene in human MM1.S cells at 1 uM for 6 days by; assay type: functional, cell-based; settings: time 6.0 day
MM1.S [37] = experiment: Upregulation of PTGER4 gene in human MM1.S cells at 1 uM for 6 days by; assay type: functional, cell-based; settings: time 6.0 day
MM1.S [38] = experiment: Upregulation of RIMBP3 gene in human MM1.S cells at 1 uM for 6 days by; assay type: functional, cell-based; settings: time 6.0 day
MM1.S [39] = experiment: Upregulation of RORC gene in human MM1.S cells at 1 uM for 6 days by; assay type: functional, cell-based; settings: time 6.0 day
MM1.S [40] = experiment: Upregulation of SNX10 gene in human MM1.S cells at 1 uM for 6 days by; assay type: functional, cell-based; settings: time 6.0 day
MM1.S [41] = experiment: Upregulation of TP53I3 gene in human MM1.S cells at 1 uM for 6 days by; assay type: functional, cell-based; settings: time 6.0 day
MM1.S [42] = experiment: Upregulation of TTC39C gene in human MM1.S cells at 1 uM for 6 days by; assay type: functional, cell-based; settings: time 6.0 day
MM1.S [43] = experiment: Effect on human MM1.S cells assessed as change in IRF4 mRNA level at 1 uM for 6 days by qRT-PCR analysis; settings: time 6.0 day
RPMI-8226 [44] = experiment: Induction of apoptosis in human RPMI-8226 cells assessed as early apoptotic cells at 1 uM for 6 days by annexin-V based propidium iodide staining based flow cytometric analysis (reference value: 6.19%); assay type: functional; settings: time 6 day
MM1.S [45] = experiment: Induction of apoptosis in human MM1.S cells assessed as early apoptotic cells at 1 uM for 3 days by annexin-V based propidium iodide staining based flow cytometric analysis (reference value: 5.51%); assay type: functional; settings: time 3 day
RPMI-8226 [46] = experiment: Effect on human RPMI-8226 cells assessed as change in IRF4 mRNA level at 1 uM for 3 days by ChIP-qPCR analysis; assay type: functional, cell-based; settings: time 3.0 day
Summary of the method: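 ChIP-qPCR for H3K79me2 at IRF4-MYC signaling genes after 1 μM inhibitor or DMSO for 3 days. Signal normalized to input DNA. An intergenic region 28 kb upstream of KLF2 served as negative control. Mean of 3 replications ± SEM.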

CC(C)N(CCCNC(=O)Nc1ccc(C(C)(C)C)cc1)C[C@H]1O[C@@H](n2cc(Br)c3c(N)ncnc32)[C@H](O)[C@@H]1O
Activity (KMS-11): Active | Activity (KMS-12-BM): Active | Activity (RPMI-8226 [1]): Active | Activity (RPMI-8226 [2]): Active | Activity (RPMI-8226 [3]): Active | Activity (RPMI-8226 [4]): Active | Activity (RPMI-8226 [5]): Active | Activity (RPMI-8226 [6]): Active | Activity (RPMI-8226 [7]): Active | Activity (RPMI-8226 [8]): Active | Activity (RPMI-8226 [9]): Active | Activity (RPMI-8226 [10]): Active | Activity (RPMI-8226 [11]): Active | Activity (RPMI-8226 [12]): Active | Activity (RPMI-8226 [13]): Active | Activity (RPMI-8226 [14]): Active | Activity (RPMI-8226 [15]): Active | Activity (RPMI-8226 [16]): Active | Activity (RPMI-8226 [17]): Active | Activity (RPMI-8226 [18]): Active | Activity (RPMI-8226 [19]): Active | Activity (RPMI-8226 [20]): Active | Activity (RPMI-8226 [21]): Active | Activity (RPMI-8226 [22]): Active | Activity (RPMI-8226 [23]): Active | Activity (RPMI-8226 [24]): Active | Activity (RPMI-8226 [25]): Active | Activity (MM1.S [26]): Active | Activity (MM1.S [27]): Active | Activity (MM1.S [28]): Active | Activity (MM1.S [29]): Active | Activity (MM1.S [30]): Active | Activity (MM1.S [31]): Active | Activity (MM1.S [32]): Active | Activity (MM1.S [33]): Active | Activity (MM1.S [34]): Active | Activity (MM1.S [35]): Active | Activity (MM1.S [36]): Active | Activity (MM1.S [37]): Active | Activity (MM1.S [38]): Active | Activity (MM1.S [39]): Active | Activity (MM1.S [40]): Active | Activity (MM1.S [41]): Active | Activity (MM1.S [42]): Active | Activity (MM1.S [43]): Active

CC(C)N(C[C@H]1O[C@@H](n2cnc3c(N)ncnc32)[C@H](O)[C@@H]1O)[C@H]1C[C@@H](CCc2nc3cc(C(C)(C)C)ccc3[nH]2)C1 [PINOMETOSTAT]
Activity (RPMI-8226 [44]): 22.4% | Activity (MM1.S [45]): 3.11% | Activity (RPMI-8226 [46]): Active
